# System: human non-small-cell lung cancer cells (A549)
# Test: In vitro cytotoxicity
# Type: cell-based
# Conditions: not given
# Procedure, shortened: (§1)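 Cells grown in DMEM with 10% FBS, penicillin/streptomycin, L-glutamine and 1 mM sodium pyruvate at 37 °C, 5% CO2. Seeded at 3 × 10^3 cells/well for 24 h, then exposed 72 h to test compound at 6.25, 12.5, 25, 50 and 100 μM; 5-FU as positive control. MTT 0.5 mg mL−1 for 3 h at 37 °C; formazan dissolved in DMSO, read at A570. Untreated cells set as 100% viability; IC50 given as mean ±SD, n = 3.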
row,Structure (SMILES),Cytotoxic activity against A549 cells (in words)
1,"Brc1ccc2nc(/C=C/c3ccco3)c(/C=C/c3ccco3)nc2c1 [Compound 4a, 6-Bromo-2,3-bis[(E)-2-(furan-2-yl)vinyl]quinoxaline]",exhibited cytotoxic activities
2,"Brc1ccc2nc(/C=C/c3cccs3)c(/C=C/c3cccs3)nc2c1 [Compound 4b, 6-Bromo-2,3-bis[(E)-2-(thiophen-2-yl)vinyl]quinoxaline]",exhibited cytotoxic activities
3,"COc1ccccc1/C=C/c1nc2ccc(Br)cc2nc1/C=C/c1ccccc1OC [Compound 4e, 6-Bromo-2,3-bis[(E)-2-methoxystyryl]quinoxaline]",exhibited cytotoxic activities
4,"Clc1cccc(/C=C/c2nc3ccc(Br)cc3nc2/C=C/c2cccc(Cl)c2)c1 [Compound 4g, 6-Bromo-2,3-bis[(E)-3-chlorostyryl]quinoxaline]",exhibited cytotoxic activities
5,"COc1ccc(/C=C/c2nc3ccc(Br)cc3nc2/C=C/c2ccc(OC)cc2)cc1 [Compound 4l, 6-Bromo-2,3-bis[(E)-4-methoxystyryl]quinoxaline]",exhibited cytotoxic activities
6,"O=[N+]([O-])c1ccc2nc(/C=C/c3cccc(Cl)c3)c(/C=C/c3cccc(Cl)c3)nc2c1 [Compound 5g, 2,3-Bis[(E)-3-chlorostyryl]-6-nitroquinoxaline]",exhibited cytotoxic activities

# System: Hs68 (human foreskin fibroblast) cells
# Test: In vitro cytotoxicity
# Type: cell-based
# Conditions: Hs68, read-out: IC50 (concentration necessary for 50% inhibition), Hs68 cells
# Procedure, shortened: as §1
row,Structure (SMILES),IC50 [µM]
1,"O=c1[nH]cc(F)c(=O)[nH]1 [5-FU, 5-Fluorouracil]",3.08 ± 0.4

# System: not listed separately
# Test: Solubility observation
# Type: physicochemical
# Conditions: compounds with two nitro groups
row,Solubility (in words),Structure (SMILES)
1,reduced the solubility,"O=[N+]([O-])c1cccc(/C=C/c2nc3ccc(Br)cc3nc2/C=C/c2cccc([N+](=O)[O-])c2)c1 [Compound 4f, 6-Bromo-2,3-bis[(E)-3-nitrostyryl]quinoxaline]"
2,reduced the solubility,"O=[N+]([O-])c1ccc(/C=C/c2nc3ccc(Br)cc3nc2/C=C/c2ccc([N+](=O)[O-])cc2)cc1 [Compound 4k, 6-Bromo-2,3-bis[(E)-4-nitrostyryl]quinoxaline]"
3,reduced the solubility,"O=[N+]([O-])c1cccc(/C=C/c2nc3ccc([N+](=O)[O-])cc3nc2/C=C/c2cccc([N+](=O)[O-])c2)c1 [Compound 5f, 6-Nitro-2,3-bis[(E)-3-nitrostyryl]quinoxaline]"
4,reduced the solubility,"O=[N+]([O-])c1ccc(/C=C/c2nc3ccc([N+](=O)[O-])cc3nc2/C=C/c2ccc([N+](=O)[O-])cc2)cc1 [Compound 5k, 6-Nitro-2,3-bis[(E)-4-nitrostyryl]quinoxaline]"

# Source: publication PMC11382098 (RSC Advances, 2024)
